# Source: ChEMBL document CHEMBL4513216, “Probing the Open Global Health Chemical Diversity Library for Multistage-Active Starting Points for Next-Generation Antimalarials” (ACS Infect Dis, 2020)
# Assay: Toxicity liver stage against HepG2, at 10uM
# Format: cell-based
# Set-up: test concentration 10 uM, cell line HepG2-A16-CD81EGFP
# Conditions: human, HepG2-A16-CD81EGFP cells; read-out: INHIBITION
# How it was run: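 Uninfected HepG2-A16-CD81EGFP cells, 3 × 10^3 per well, 1536-well, plated on prespotted compound at 10 μM final, parasite-free screening media added to match infected plates; puromycin 10 μM positive, DMSO 0.5% negative; run in parallel with 48 h PbLuc assay at 37 °C, 5% CO2; viability by CellTiter-Glo luminescence, normalized to controls.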
row,Compound,cytotoxicity at 10 µM [%]
1,Fc1ccc2[nH]c(CO[C@H]3CN(CC4CC4)C[C@H]3F)nc2c1,-2.74
2,CN(C)C(=O)c1cccnc1SCc1ccccc1C#N,2.02
3,COCC(O)CN1CCC(=O)N(Cc2ccccc2)Cc2ccccc21 (configuration not stated),1.19
4,COCCn1ccc2c(C(=O)NC(C)C)cccc21,3.46
5,COCCn1/c(=N/C(=O)C(C)C)sc2cc(Cl)ccc21,-5.26
6,CCOCCSc1nnc(-c2cn(CC)nc2OCC)n1C,-3.81
7,O=S(=O)(NCCNc1ccc(-n2cccc2)nn1)c1cccs1,-12.3
8,CC(C)NC(=O)N1CCN(C(=O)C2CCOCC2)CC2(CNC(=O)C2)C1 (configuration not stated),0.748
9,CS(=O)(=O)N1Cc2nccn2CC(CN2CCCC2=O)C1 (configuration not stated),5.8
10,CC(=O)N1CCC2(CC1)C(=O)N(CC1CC1)c1ccccc12,11.2
11,CN1CC(Oc2ccccc2)=NC(SCC(=O)c2ccccc2)=N1,-6.17
12,Nc1no[n+]([O-])c1C(=O)NCc1ccccn1,-2.02
13,CNc1cc(C2CN(Cc3cccnc3NC)CCO2)nc(C)n1 (configuration not stated),2.93
14,CCCn1nc(C)c(C(=O)N[C@@H]2CC[C@@H](N3CCCC3)[C@@H]2O)c1C,-4.79
15,Cc1cc(C)n(CC(=O)N2CCC(c3cc4cccnc4[nH]3)CC2)n1,16.8
16,FC(F)(F)c1cc(C2CCNCC2)nc(-c2ccsc2)n1,8.6
17,CCCC(=O)N1CCC(c2cc3cccnc3c(O)n2)CC1,-3.63
18,Cc1nc(C)n(CC2CCCN2c2ccnc(-c3ccccc3)n2)n1 (configuration not stated),9.69
19,CC(C(=O)N(C)Cc1ccc(Br)o1)n1cccn1 (configuration not stated),4.9
20,CS(=O)(=O)NCc1ccc2c(c1)CCC2,-1.9
21,CC(OCC1CC1)C(=O)NCCC(=O)Nc1ccccn1 (configuration not stated),-5.72
22,CC1COCCN1C(=O)c1ccc(=O)n(Cc2ccccc2)n1 (configuration not stated),-1.19
23,CCOc1ccc(NC(=O)NC2CCc3[nH]ncc3C2)cn1 (configuration not stated),3.95

row,Compound,cytotoxicity at 10 µM [%]
1,FC(F)(F)c1nc(NC2CCc3ncnn3C2)c2ccccc2n1 (configuration not stated),-2.99
2,Cc1nn(C)c2ncc(C(=O)N3CCNC(=O)C3)cc12,-6.62
3,CC(=O)NCCNC(=O)NCC1Cc2ccccc2O1 (configuration not stated),-1.83
4,FC(F)(F)c1csc(N2CCN(Cc3ccccn3)CC2)n1,4.25
5,CN1CCN(C2CCN(Cc3ccc(Cl)cc3)CC2)C1=O,7.9
6,Cc1nnc2n1CCN(C(=O)C(C)Oc1ccc(C#N)cc1)C2 (configuration not stated),-0.643
7,CC(Cc1ccsc1)NC(=O)c1cc(N2CCNC2=O)ccc1F (configuration not stated),-4.62
8,COCc1cccc(C(=O)N2CCCC2)c1,-1.7
9,CC(C)C(C(=O)NC1CC1)n1cnc2cc(F)c(F)cc21 (configuration not stated),15.3
10,O=C(c1ccc(SC(F)F)cc1)N1CCOCC1c1ncon1 (configuration not stated),4.79
11,Cc1nnc(NC(=O)NCC(C)N2CCOCC2)s1 (configuration not stated),-10.6
12,CCN(c1ccc(C(=O)Nc2c(C)nn(C(C)C)c2C)cc1)C(C)C,-2.92
13,Cc1nc2ccc(C(=O)N3CCn4c(C)nnc4C3)cc2nc1C,-6.2
14,COc1ccc2c(c1)CCCN(C(C)C(=O)NC(N)=O)C2 (configuration not stated),8.66
15,CCc1n[nH]c(C2CN(CCCOc3cccc(C)c3)CCO2)n1 (configuration not stated),-15
16,CN1CC(Nc2nc3c(cnn3-c3ccccc3)c(=O)[nH]2)CCC1=O (configuration not stated),-2.75
17,NC(=O)C1=NC2=NS(=O)(=O)c3ccccc3N2N1Cc1ccc(Br)cc1,8.34
18,CCC(=O)NC1CCCN(Cn2nc(C(C)(C)C)ccc2=O)C1 (configuration not stated),-1.69
19,Clc1cnc(NCc2ccccc2N2CCOCC2)nc1,-0.234
20,Cc1cc(C(C)NC(=O)c2ccc(O)nc2)c(C)o1 (configuration not stated),-1.85
21,COc1cc(CNc2cnn(CCN3CCOCC3)c2)cc(OC)c1,-7.38
22,Cc1noc(C)c1CN(C)C(=O)C1(NS(C)(=O)=O)CCCCC1,-11.3
23,CC1CCN(CC(O)CNc2ccccn2)CC1 (configuration not stated),11.4

row,Compound,cytotoxicity at 10 µM [%]
1,Cc1nnc(SCCC(=O)N(C)Cc2ccc(F)cc2F)[nH]1,5.21
2,Cc1nc(C)n(CC2CCCCN2CC(=O)Nc2nncs2)n1 (configuration not stated),4.62
3,CCc1noc(CNc2cc(F)ccc2OCC2CCCO2)n1 (configuration not stated),-3.27
4,CCOCC(O)CN1CCN(C(=O)c2ccnc(N(C)C)c2)CC1 (configuration not stated),-3.47
5,CN(Cc1ccc(F)cc1)C(=O)Cn1nc(-c2ccc(F)cc2)oc1=O,8.68
6,O=C(CCNC(=O)c1ccccc1)Nc1ccncc1,-2.36
7,CN(Cc1cnn(C)c1)C(=O)NC1CCC(O)CC1 (configuration not stated),-14.7
8,Cc1cc(NC(=O)N2CCN(c3nc(C)c(C)s3)CC2)no1,3.04
9,O=C(c1ccco1)N1C[C@H]2CN(Cc3cccc(F)c3)C(=O)[C@H]2C1,-78.2
10,CCc1csc(CNC2CCN(c3ccc(C)cc3)CC2)n1,-10.8
11,Cc1noc(-c2ccc(N(C)Cc3nccs3)nc2)n1,9
12,COc1nc2c(cc1C(=O)N1CCCC1c1ccccn1)CCC2 (configuration not stated),-5.54
13,CC(C)CCN1CC2(CCN(C(=O)C3(C)CCCCO3)CC2)OC1=O (configuration not stated),-14.4
14,O=C(c1ccc2c(c1)OCO2)N1CCCC(Nc2ccc(F)cc2)C1 (configuration not stated),-5.05
15,CC(C)CC(=O)N1CCc2ccc(S(=O)(=O)N3CCN(C)CC3)cc2C1,-15.3
16,COc1ccc(CC2(CO)CCN(c3cc(C#N)ccn3)CC2)cc1,8.86
17,CCNc1ncc(C(=O)NC2CCOCC2)cn1,4.37
18,CCCS(=O)(=O)NCc1cccnc1Oc1ccc(C)nc1,-1.15
19,CC(CO)NCc1csc2c1CCCC2 (configuration not stated),-11.3
20,CN(CC1COc2ccccc2O1)C(=O)c1ccc(-c2cn[nH]c2)nc1 (configuration not stated),5.37
21,Cn1nnnc1SCCNC(=O)c1c[nH]nc1C1CCCCC1,-0.863
22,CN(CC1(CO)CCCC1)[C@@H]1c2ccccc2C2(CCNCC2)[C@H]1O,1.44
23,N[C@H]1CN(S(=O)(=O)c2cccnc2)C[C@@H]1C1CC1,7.28

row,Compound,cytotoxicity at 10 µM [%]
1,CN(Cc1n[nH]c(=O)n1Cc1ccccc1F)S(C)(=O)=O,-4.98
2,CC(C)CCC(=O)N1CCCC2(CCN(Cc3ccccc3C#N)C2)C1 (configuration not stated),0.129
3,CC1(c2ccccc2)CCC(=O)N(CCCN2CCOCC2)C1 (configuration not stated),-18.1
4,Cc1cc(C)cc(N2CCN(Cc3cccc(CCN)c3)CC2=O)c1,3.32
5,Cc1cnc(NCc2ccncc2)nc1-c1cnn(C)c1,15.4
6,Cc1cnccc1-n1nc(C(C)C)nc1CCN(C)S(C)(=O)=O,-4.05
7,COc1cccc(CC2CN(C3CCN(C(C)=O)CC3)CCO2)c1 (configuration not stated),-12.4
8,O=C(CCc1cc2n(n1)CCCN(C(=O)c1cccnc1)C2)NC1CC1,-7.38
9,Cc1cccc2[nH]c(C3CCN(C(=O)c4ccnn4C)CC3)nc12,-21.6
10,COc1ccc(-c2ccnc3c2C(=O)CCC3)cc1,6.09
11,COc1c(C2CCCN2C(=O)c2cccc(C)n2)c(C)nn1C (configuration not stated),-7.52
12,Cc1nc(CN(C)C2CCCN(c3ccccc3)C2)no1 (configuration not stated),-6.9
13,CC(Cn1cccn1)NCc1nc(-c2ccsc2)no1 (configuration not stated),-8.42
14,COc1ccc(C2=CCN(C(=O)C3CCCN(C(C)=O)C3)CC2)cc1 (configuration not stated),-13.4
15,O=C(NCCc1ccccn1)Nc1cc(C(F)(F)F)c[nH]c1=O,-6.78
16,CCc1nc(C2CCCN2C(=O)CCc2c(C)noc2Cl)no1 (configuration not stated),-7.07
17,O=C(CCc1cccs1)N1CCCC1c1noc(C2CC2)n1 (configuration not stated),-4.87
18,Cc1ccc(O)c(C(=O)N2CCOCC2c2c(C)n[nH]c2C)c1 (configuration not stated),-10.8
19,Cc1nc(C)n(C2CCCN(C(=O)c3cncnc3C)C2)n1 (configuration not stated),-2.48
20,CC(C(=O)NCc1ccc(N2CCN(C)CC2)nc1)n1cccn1 (configuration not stated),-9.51
21,CC(=O)NCCCC(=O)NC(C)c1nnc2n1CCC2 (configuration not stated),-10.3
22,CN(C)c1ccc(C(=O)NCc2csc(Br)c2)cn1,-4.97
23,Cc1nc(CN2CCN(C(=O)c3sccc3C3CC3)CC2)oc1C,-15.2

row,Compound,cytotoxicity at 10 µM [%]
1,CCN1CCN(Cc2csc(C(C)C)n2)CC1,-5.78
2,Cc1cc(C(=O)N2CCN(C)CC2)nn1CC(=O)NCc1ccccn1,-3.58
3,CC1(C)CN(C(CNC2=NCCN2)c2ccc(Cl)cc2)CCO1 (configuration not stated),8
4,Fc1ccccc1CN(CCCn1ccnc1)CC1CCOC1 (configuration not stated),8.68
5,OC(CNCc1ccccc1C(F)(F)F)c1ccccc1 (configuration not stated),-4.63
6,CN1CCCN(C(=O)c2nc3c(o2)CN(C(=O)c2cccnc2)C3)CC1,2.75
7,COc1ccc(CN2C[C@@H]3CCCO[C@@H]3[C@H](NS(C)(=O)=O)C2)cc1,-2.83
8,O=C(CN1CCN(CC(O)C2CC2)CC1)NCc1ccc(F)cc1 (configuration not stated),-0.084
9,Cc1cccc(CN2CCC3(CC2)NC(=O)C[C@H]3c2cnn(C)c2)n1,4.53
10,Fc1cccc(-c2nnn3c2COC(CNCc2cccs2)C3)c1 (configuration not stated),1.07
11,c1cnc(NC[C@@H]2CCC[C@@H]3CN(Cc4cc[nH]n4)C[C@@H]32)nc1,-13.1
12,COCC1CN(Cc2ccoc2)Cc2nn(CC3CC3)cc21 (configuration not stated),-2.24
13,Cc1noc(C)c1CN1CCC2(COCc3cnc(N(C)C)nc32)C1 (configuration not stated),9.93
14,CN1CCN(C2COC3(CCN(Cc4cccs4)CC3)C2)CC1 (configuration not stated),-84.5
15,O=C(COC[C@H]1CC[C@H]2[C@H](CCN2c2ncccn2)O1)N1CCCC1,-7.41
16,CCOc1ncnc2c1CCN(Cc1csc(C)n1)CC2,-68.1
17,O=C1CC(c2ccncc2)C2(CCN(Cc3ccc(F)cc3)CC2)N1 (configuration not stated),1.35
18,O=C(Cc1cccs1)N1C[C@@H]2OCCN(CC3CCCO3)[C@@H]2C1 (some centres not stated),-11
19,CNC(=O)[C@H]1C[C@H]2CN(Cc3ccccc3)C[C@@H]1O2,8.84
20,CCN1C[C@@H]2C[C@H](C(=O)Nc3ccccc3)[C@H](C1)O2,-76.4
